This note sets out measurements from ChEMBL document CHEMBL1158621, “Tricyclic sulfones as orally active gamma-secretase inhibitors: synthesis and structure-activity relationship studies” (Bioorg Med Chem Lett, 2010).

The source made the active and inactive calls. The calls are words filed in the database; no cut-off is given here.

Data set [1] can be described thus: Inhibition of gamma-secretase-mediated cleavage of human APP Swedish and London mutation expressed in HEK293 cells assessed as reduction in amyloid beta40 production after 4 hrs by ECL technology. It is filed as cell-based. In a few lines:
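HEK293 cells expressing human APP with Swedish and London mutations were given fresh medium and incubated with inhibitor for 4 h. Ab40 was measured in 10 microliters of conditioned medium by ECL. Values are means of n = 2.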

Data set [2] can be described thus: Inhibition of gamma-secretase-mediated cleavage of human APP Swedish and London mutation expressed in HEK293 cell membrane. It is filed as cell-based.
Data set [3] relates to Mus musculus. Briefly: Reduction of amyloid beta40 level in non-transgenic mouse plasma at 10 mg/kg, po after 3 hrs. It is filed as functional.
Data set [4] relates to Mus musculus. Nature of the data set: Reduction of amyloid beta40 level in non-transgenic mouse brain at 10 mg/kg, po after 3 hrs. It is filed as functional.
Data set [5] is described as follows: Inhibition of gamma-secretase-mediated cleavage of human APP Swedish and London mutation expressed in HEK293 cells assessed as reduction in amyloid beta42 production after 4 hrs by ECL technology. The data set is classed as cell-based.
Data set [6] can be described thus: Drug level in rat brain at 10 mg/kg, po after 6 hrs. The data set is classed as ADME, organism-based. The settings on record: read-out: Drug uptake. Set-up: dose 10 mg/kg, route oral.
In a further data set the target is Cytochrome P450 3A4 (Homo sapiens, UniProt P08684). Briefly: Inhibition of CYP3A4 preincubated for 30 mins. The data set is classed as ADME. In a few lines:
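CYP3A4 inhibition was determined after the compound was pre-incubated for 30 min.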

Data set [7] is described as follows: Ratio of drug level in brain to plasma in rat at 10 mg/kg, po. It is filed as ADME, organism-based. On the set-up: dose 10 mg/kg, route oral.
Data set [8] in a line: Binding affinity to p-glycoprotein.
The species named for the next data set is Homo sapiens. Briefly: Protein binding in human plasma. Conditions: read-out: PPB (converted).
Data set [9] concerns the target Voltage-gated inwardly rectifying potassium channel KCNH2 (Homo sapiens, UniProt Q12809). Nature of the data set: Inhibition of human ERG at 30 uM.
A short description of data set [10]: Permeability across human Caco-2 cells. Conditions: read-out: permeability. It is filed as ADME, cell-based. (Caco-2 cells form a polarised layer with tight junctions and transporters.)
Data set [11] can be described thus: AUC in rat at 10 mg/kg, po after 6 hrs. It is filed as ADME, organism-based. On the set-up: time < 6 hr, dose 10 mg/kg, route oral. The settings on record: plasma. In a few lines: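 Rats were dosed orally at 10 mpk in 20% HPBCD. AUC was measured over 6 h by the cassette-accelerated rapid rat screen (CARRS).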

Chain of Voltage-gated inwardly rectifying potassium channel KCNH2 (Q12809 whole entry): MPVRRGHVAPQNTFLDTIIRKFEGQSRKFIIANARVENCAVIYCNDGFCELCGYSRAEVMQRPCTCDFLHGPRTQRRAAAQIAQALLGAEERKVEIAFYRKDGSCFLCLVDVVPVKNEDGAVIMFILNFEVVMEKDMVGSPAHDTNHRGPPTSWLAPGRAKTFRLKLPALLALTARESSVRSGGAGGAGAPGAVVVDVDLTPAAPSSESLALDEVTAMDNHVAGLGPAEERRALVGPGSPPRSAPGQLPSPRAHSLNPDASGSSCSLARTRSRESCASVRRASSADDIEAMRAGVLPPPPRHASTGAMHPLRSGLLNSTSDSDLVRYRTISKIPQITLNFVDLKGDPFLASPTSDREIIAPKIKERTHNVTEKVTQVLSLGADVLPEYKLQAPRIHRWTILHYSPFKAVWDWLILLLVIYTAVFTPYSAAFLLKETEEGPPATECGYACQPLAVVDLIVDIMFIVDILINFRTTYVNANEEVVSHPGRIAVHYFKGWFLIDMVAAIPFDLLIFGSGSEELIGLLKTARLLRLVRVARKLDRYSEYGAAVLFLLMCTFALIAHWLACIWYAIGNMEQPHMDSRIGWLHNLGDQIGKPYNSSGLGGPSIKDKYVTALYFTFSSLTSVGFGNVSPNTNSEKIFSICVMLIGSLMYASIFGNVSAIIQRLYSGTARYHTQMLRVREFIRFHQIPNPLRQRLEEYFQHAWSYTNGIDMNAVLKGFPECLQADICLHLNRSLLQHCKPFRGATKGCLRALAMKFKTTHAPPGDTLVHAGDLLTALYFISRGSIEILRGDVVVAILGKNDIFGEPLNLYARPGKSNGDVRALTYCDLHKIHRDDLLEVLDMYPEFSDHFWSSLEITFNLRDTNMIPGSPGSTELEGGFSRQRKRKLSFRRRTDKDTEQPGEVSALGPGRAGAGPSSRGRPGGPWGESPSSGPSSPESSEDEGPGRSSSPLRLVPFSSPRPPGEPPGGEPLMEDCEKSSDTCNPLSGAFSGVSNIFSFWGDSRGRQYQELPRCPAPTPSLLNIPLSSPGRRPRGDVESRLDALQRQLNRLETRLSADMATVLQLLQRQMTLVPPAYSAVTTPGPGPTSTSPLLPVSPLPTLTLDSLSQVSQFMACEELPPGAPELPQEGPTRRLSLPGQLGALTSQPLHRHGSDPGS
Chain of Cytochrome P450 3A4 (P08684 whole entry): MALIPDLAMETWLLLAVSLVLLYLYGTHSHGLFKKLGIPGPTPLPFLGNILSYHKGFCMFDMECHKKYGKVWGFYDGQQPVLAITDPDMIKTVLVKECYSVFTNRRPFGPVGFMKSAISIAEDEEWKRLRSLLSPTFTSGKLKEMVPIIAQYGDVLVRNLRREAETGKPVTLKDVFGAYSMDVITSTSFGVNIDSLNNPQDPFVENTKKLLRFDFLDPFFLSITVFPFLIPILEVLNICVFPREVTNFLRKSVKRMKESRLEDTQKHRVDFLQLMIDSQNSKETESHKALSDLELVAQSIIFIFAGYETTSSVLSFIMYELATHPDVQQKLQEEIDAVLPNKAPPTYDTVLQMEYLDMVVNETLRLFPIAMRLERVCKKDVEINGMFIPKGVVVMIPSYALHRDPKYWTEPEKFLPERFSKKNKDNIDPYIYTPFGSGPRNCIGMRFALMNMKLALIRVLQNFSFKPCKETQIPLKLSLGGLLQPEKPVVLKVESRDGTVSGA

On to `O=S(=O)(NC[C@@H]1CCC[C@@]2(S(=O)(=O)c3ccc(Cl)cc3)c3c(F)ccc(F)c3OC[C@@H]12)C(F)(F)F`, for which the IC50 was found to be 18 nM in data set [1], 12 nM in [2] and 9 nM in data set [5]. Further, the inhibition in vivo at 10 mg/kg was determined as 86% with Mus musculus [3] and 48% with Mus musculus [4].
As to `CS(=O)(=O)NC[C@@H]1CCC[C@@]2(S(=O)(=O)c3ccc(C(F)(F)F)cc3)c3c(F)ccc(F)c3OC[C@@H]12`, the concentration at 6 h in data set [6] was 80 ng/g. The IC50 is above 30000 nM against Cytochrome P450 3A4, 12 nM in data set [1], 13 nM in [2] and 3.6 nM in [5]. In addition, the Kp in data set [7] stood at 0.73. The outcome in [8] was inactive. Moreover, in the data set listed under Homo sapiens, the fraction unbound was 0.019. The “inhibition (INH)” value in [9] is “Not Active”. Further, the Papp in data set [10] came out at 42.1 ×10⁻⁶ cm/s. For the same compound, the AUC at 6 h in data set [11] was 2010 ng·h/mL.
With `O=S(=O)(NC[C@@H]1CCC[C@@]2(S(=O)(=O)c3ccc(C(F)(F)F)cc3)c3c(F)ccc(F)c3OC[C@@H]12)C(F)(F)F`, the concentration at 6 h in [6] was 91 ng/g. Moreover, the IC50 was above 30000 nM on Cytochrome P450 3A4, 40.6 nM in data set [1], 41.7 nM in data set [2] and 18.7 nM in data set [5]. Besides, the Kp in data set [7] is 1.01. Also, the outcome in data set [8] was inactive. Besides, the fraction unbound in the data set filed under Homo sapiens is 0.001. In data set [9], the “inhibition (INH)” value was “Not Active”. Also, the inhibition in vivo at 10 mg/kg in the data set on Mus musculus [3] is 101%; in the data set on Mus musculus [4], 71%. In data set [10], the Papp worked out at 23 ×10⁻⁶ cm/s. In data set [11], this compound gave an area under the curve (AUC) at 6 h of 702 ng·h/mL.

As a reminder, the IC50 is the concentration at which inhibition is half-maximal. In general, inhibition in vivo refers to the drop in the measured response relative to a control, in per cent. What is called Kp is the ratio of the level in a tissue or fluid to that in plasma or blood. Broadly, the AUC is the area under the concentration-time curve, a measure of exposure. A lower AUC goes with less exposure.
